Published values collected from several papers.
Protocols differ between the studies behind these lines.

Compound	test	test system	setting	measurement	result
CC(C)(C)c1ccc(O)c(CN(Cc2cc(C(C)(C)C)ccc2O)C2CCC(NC(N)=O)CC2)c1 (stereo not drawn)	–	male C57BL/6 mouse, plasma	oral, 10 mg/kg, single dose	Vd	2.79 L
CC(C)(O)c1ccccc1-c1ccc2[nH]c(/C=C/c3ccc(C(F)(F)F)cc3)nc2c1	–	male human, plasma	oral, 30 mg, single dose, fasted, healthy volunteers	half-life	82.6 h
CC[C@H](C)[C@H](NC(=O)[C@H](CCC(=O)O)NC(=O)[C@H](CO)NC(=O)[C@@H](NC(=O)[C@@H](N)CO)C(C)C)C(=O)N[C@@H](CCC(N)=O)C(=O)N[C@@H](CC(C)C)C(=O)N[C@@H](CCSC)C(=O)N[C@@H](Cc1cnc[nH]1)C(=O)N[C@@H](CC(N)=O)C(=O)N[C@@H](CC(C)C)C(=O)NCC(=O)N[C@@H](CCCCN)C(=O)N[C@@H](Cc1cnc[nH]1)C(=O)N[C@@H](CC(C)C)C(=O)N[C@@H](CC(N)=O)C(=O)N[C@@H](CO)C(=O)N[C@@H](CCSC)C(=O)N[C@@H](CCC(=O)O)C(=O)N[C@@H](CCCN=C(N)N)C(=O)N[C@H](C(=O)N[C@@H](CCC(=O)O)C(=O)N[C@@H](Cc1c[nH]c2ccccc12)C(=O)N[C@@H](CC(C)C)C(=O)N[C@@H](CCCN=C(N)N)C(=O)N[C@@H](CCCCN)C(=O)N[C@@H](CCCCN)C(=O)N[C@@H](CC(C)C)C(=O)N[C@@H](CCC(N)=O)C(=O)N[C@@H](CC(=O)O)C(=O)N[C@H](C(=O)N[C@@H](Cc1cnc[nH]1)C(=O)N[C@@H](CC(N)=O)C(=O)N[C@@H](Cc1ccccc1)C(=O)O)C(C)C)C(C)C	chemical stability, HPLC	aqueous buffer	0.5 mg/mL, 10 min, pH 6.5	compound remaining	100%
CC(C)n1cc(C#N)c2cc(-n3cc(C(=O)O)cn3)ccc21	–	human, plasma	oral, 200 mg, single dose, fed, healthy volunteers	half-life	15 h
CC(=O)N[C@@H](Cc1ccccc1)C(=O)N[C@@H](Cc1ccccc1)C(=O)N1CCC[C@H]1C(=O)N[C@@H](CC(C)C)C(=O)NCC(=O)N[C@@H](CC(C)C)C(=O)N[C@@H](C)C(=O)NCC(=O)N[C@@H](CC(=O)O)C(=O)N[C@@H](CC(=O)O)C(=O)O	chemical stability	human, plasma	1 mM, pH 7.4	half-life	20.7 h
CC(=O)OCOC(=O)C1CC(C)(C)N([O])C1(C)C (stereo not drawn)	chemical stability	bovine, serum	–	half-life	0.567 h
COc1ccc([C@@H]2CN(C(=O)[C@@H](O)CO)C[C@@]2(C)[C@@H](C)O)cc1OC1CN(c2ccc(C)cn2)C1	–	human, plasma	oral, 0.5 mg, single dose, healthy volunteers	half-life	11.9 h
C[C@]1(c2nc3c(C(N)=O)cccc3[nH]2)CCCN1	–	male rhesus monkey, plasma	oral, 5 mg/kg, single dose	AUC(0-inf)	3.7 µM·h
COCCOc1cnc2ccn([C@H](C)c3nnc4c(F)cc(-c5cnn(C)c5)cn34)c(=O)c2c1	–	human, plasma	oral, 400 mg, multiple doses, once daily, patients	half-life	7.7 h
